Test results: ChEMBL document CHEMBL1123899, “Nucleic acid related compounds. 51. Synthesis and biological properties of sugar-modified analogues of the nucleoside antibiotics tubercidin, toyocamycin, sangivamycin, and formycin” (1987)
≈ marks a conversion by molar mass, not a printed value.

How the values were obtained:
L1210 [1] = assay: Minimum inhibitory concentration required to reduce incorporation of [methyl-3H]dThd into TCA-insoluble material from murine leukemia L1210 cells; assay type: functional; conditions: Mus musculus
In short: (§1)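 Murine L1210 leukemia cells; MIC50 is the concentration reducing cell growth, or incorporation of [methyl-3H]dThd into TCA-insoluble material (DNA synthesis), by 50%. Average of at least three separate experiments.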

Human alphaherpesvirus 1 = assay: Minimum inhibitory concentration required to reduce Herpes simplex virus type 1 (HSV-1, strain KOS) induced cytopathogenicity by 50%; assay type: functional
[2] = test system: Vesicular stomatitis virus; assay: Minimum inhibitory concentration required to reduce Vesicular stomatitis virus (VSV) induced cytopathogenicity by 50%; assay type: functional
Human respirovirus 3 = assay: Minimum inhibitory concentration required to reduce parainfluenza type 3 induced cytopathogenicity by 50%; assay type: functional
[3] = test system: Vesicular stomatitis virus; assay: Minimum inhibitory concentration required to reduce vesicular stomatitis virus (VSV) induced cytopathogenicity by 50%; assay type: functional
Measles morbillivirus = assay: Minimum inhibitory concentration required to reduce measles virus induced cytopathogenicity by 50%; assay type: functional
Coxsackievirus B4 = assay: Minimum inhibitory concentration required to reduce Coxsackie virus type B-4-induced cytopathogenicity by 50%; assay type: functional
Human alphaherpesvirus 2 = assay: Minimum inhibitory concentration required to reduce Herpes simplex virus type 2 (HSV-2 strain G) induced cytopathogenicity by 50%; assay type: functional
Oryctolagus cuniculus = species on record: Oryctolagus cuniculus; assay: Minimum cytotoxic concentration required to cause a microscopically detectable alteration of normal cell morphology in primary rabbit kidney cells; assay type: functional
In short: (§2)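 Cytotoxicity read microscopically as the minimum concentration producing a detectable alteration of normal cell morphology, in PRK, HeLa or Vero cell cultures. Average of two to three separate experiments.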

Poliovirus 1 = assay: Minimum inhibitory concentration required to reduce Polio virus type 1 induced cytopathogenicity by 50%; assay type: functional; conditions: Enterovirus C
HeLa = assay: Minimum cytotoxic concentration required to cause a microscopically detectable alteration of normal cell morphology in Hela cells; assay type: functional, Homo sapiens; in short: as §2
L1210 [4] = assay: Inhibition of murine leukemia L1210 cell growth; assay type: functional; conditions: Mus musculus; in short: as §1
Sindbis virus = assay: Minimum inhibitory concentration required to reduce sindbis virus induced cytopathogenicity by 50%; assay type: functional
[5] = test system: Mammalian orthoreovirus 1; assay: Minimum inhibitory concentration required to reduce reo virus type 1 induced cytopathogenicity by 50%; assay type: functional
Vero = assay: Minimum cytotoxic concentration required to cause a microscopically detectable alteration of normal cell morphology in Vero cells; assay type: functional, Chlorocebus sabaeus; in short: as §2
L1210 [6] = assay: Minimum inhibitory concentration required to reduce incorporation of [4,5-3H]leucine into TCA-insoluble material from murine leukemia L1210 cells; assay type: functional; conditions: Mus musculus
In short: (§3)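 Murine L1210 leukemia cells were exposed to compound and incorporation of [4,5-3H]leucine (protein) or [5-3H]Urd (RNA) into TCA-insoluble material was measured. MIC50 is the concentration reducing incorporation by 50%. Values are averages of at least three separate experiments.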

L1210 [7] = assay: Minimum inhibitory concentration required to reduce incorporation of [5-3H]-Urd into TCA-insoluble material from murine leukemia L1210 cells; assay type: functional; conditions: Mus musculus; in short: as §3

SMILES	MIC50 (L1210 [1]) [µg/mL]	MIC50 (Human alphaherpesvirus 1) [µg/mL]	MIC50 [2] [µg/mL]	MIC50 (Human respirovirus 3) [µg/mL]	MIC50 [3] [µg/mL]	MIC50 (Measles morbillivirus) [µg/mL]	MIC50 (Coxsackievirus B4; Enterovirus B, read-out: MIC50) [µg/mL]	MIC50 (Human alphaherpesvirus 2) [µg/mL]	MTC (Oryctolagus cuniculus) [µg/mL]	MIC50 (Poliovirus 1) [µg/mL]	MTC (HeLa) [µg/mL]	MIC50 (L1210 [4]) [µg/mL]	MIC50 (Sindbis virus) [µg/mL]	MIC50 [5] [µg/mL]	MTC (Vero) [µg/mL]	MIC50 (L1210 [6]) [µg/mL]	MIC50 (L1210 [7]) [µg/mL]	MIC50 (Coxsackievirus B4) [µg/mL]
NC(=O)c1cn(C2OC(CO)CC2O)c2ncnc(N)c12 (configuration not stated)	17 (≈ 58 µM)	> 10	> 40	10 (≈ 34.1 µM)	> 10	> 40	> 40	> 10	10	> 40	40	0.46 (≈ 1.57 µM)	> 40	> 40	40			
Nc1ncnc2c1ccn2C1OC(CO)CC1O (configuration not stated)	90 (≈ 360 µM)	> 10	20 (≈ 79.9 µM)	20 (≈ 79.9 µM)	> 10	> 100		> 10	10	2 (≈ 7.99 µM)	40	0.38 (≈ 1.52 µM)	> 100	10 (≈ 40 µM)	100	2.08 (≈ 8.31 µM)	3.2 (≈ 12.8 µM)	
NC(=O)c1ncn([C@@H]2O[C@H](CO)[C@@H](O)[C@H]2O)n1 [RIBAVIRIN]		> 400	4 (≈ 16.4 µM)	50 (≈ 205 µM)	300 (≈ 1230 µM)	30 (≈ 123 µM)	40 (≈ 164 µM)	> 400	>400	20 (≈ 81.9 µM)	>400		65 (≈ 266 µM)	75 (≈ 307 µM)	>400			70 (≈ 287 µM)
Nc1ncnc2c([C@H]3C[C@H](O)[C@@H](CO)O3)n[nH]c12	> 1000	> 400	> 400	> 400	> 400	> 400	> 400	> 400	>400	> 400	>400	867 (≈ 3450 µM)	> 400	> 400	>400	> 1000	> 100	
